These results are taken from BindingDB's records for doi:10.1016/j.bmc.2010.11.059 (University of Eastern Finland, 2011).

The structures appear in SMILES notation.

Sequence of Cannabinoid receptor 2 (P34972 whole entry): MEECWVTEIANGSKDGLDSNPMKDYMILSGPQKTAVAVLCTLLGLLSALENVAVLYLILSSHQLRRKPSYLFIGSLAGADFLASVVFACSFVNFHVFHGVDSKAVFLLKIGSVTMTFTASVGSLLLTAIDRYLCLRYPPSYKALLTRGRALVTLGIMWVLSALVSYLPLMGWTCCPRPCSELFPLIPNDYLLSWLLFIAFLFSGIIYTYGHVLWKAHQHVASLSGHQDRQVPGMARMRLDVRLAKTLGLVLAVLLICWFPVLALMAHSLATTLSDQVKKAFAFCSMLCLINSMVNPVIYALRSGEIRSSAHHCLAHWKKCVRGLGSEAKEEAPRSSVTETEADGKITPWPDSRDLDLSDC
Sequence of Cannabinoid receptor 1 (P20272 whole entry): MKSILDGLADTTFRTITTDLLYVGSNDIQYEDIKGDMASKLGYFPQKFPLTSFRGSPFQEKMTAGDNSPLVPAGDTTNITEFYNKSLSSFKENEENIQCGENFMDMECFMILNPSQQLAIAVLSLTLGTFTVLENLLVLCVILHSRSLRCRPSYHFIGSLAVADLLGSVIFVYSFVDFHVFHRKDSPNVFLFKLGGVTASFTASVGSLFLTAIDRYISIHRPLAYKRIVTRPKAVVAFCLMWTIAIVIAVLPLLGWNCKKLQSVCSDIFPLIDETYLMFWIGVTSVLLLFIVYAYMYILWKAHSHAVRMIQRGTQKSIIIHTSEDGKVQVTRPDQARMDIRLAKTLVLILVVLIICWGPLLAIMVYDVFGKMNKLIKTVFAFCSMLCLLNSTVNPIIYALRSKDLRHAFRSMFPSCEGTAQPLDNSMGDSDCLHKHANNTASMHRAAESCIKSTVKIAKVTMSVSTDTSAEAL

The target in one test is Cannabinoid receptor 1 (Rattus norvegicus, UniProt P20272). Nature of the test: Antagonist activity at rat cannabinoid CB1 receptor in Wistar rat cerebellar membranes by [35S]GTPgammaS binding assay. The procedure, abridged:
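Non-recombinant rat cerebellar membrane fractions, [35S]GTPγS binding. Compounds screened at a single concentration for their ability to antagonise the response to 10 nM HU-210 agonist.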
In general terms: Binding of GTPγS marks nucleotide exchange on a G protein.
With `O=C(c1cnc(Nc2cccc(C(F)(F)F)c2)c2ccccc12)N1CCOCC1`, the EC50 (as a rule, the concentration at which the effect is half-maximal) was 9990 nM.

Another test deals with Cannabinoid receptor 2 (Homo sapiens, UniProt P34972). The test can be described thus: Agonist activity at human recombinant cannabinoid CB2 receptor expressed in CHO cells by [35S]GTPgammaS binding assay. The procedure, abridged:
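hCB2 [35S]GTPγS binding concentration–response curves, run only for ligands giving over 50% relative activity at 10 µM. logEC50 and Emax come from nonlinear regression fitted to a sigmoidal concentration–response equation. Emax is given as percent of the 10 nM HU-210 response. Mean SEM of at least three experiments in duplicate.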
On to `COc1ccc(Nc2ccc3ccccc3n2)cc1` [2-(4''-Methoxyanilino)Quinoline], for which the 50% effective concentration (EC50) is 1990 nM. With `Clc1cccc(Nc2ccc3ccccc3n2)c1`, the EC50 was determined as 2510 nM. For `Brc1cccc(Nc2ccc3ccccc3n2)c1`, the EC50 amounted to 1990 nM. With `FC(F)(F)c1ccccc1Nc1ccc2ccccc2n1`, the EC50 worked out at 6300 nM. With `FC(F)(F)c1cccc(Nc2ccc3ccccc3n2)c1`, the EC50 was 1250 nM. Still for that read-out and setting: under `O=C(NC1CCCCC1)c1cnc(Nc2cccc(C(F)(F)F)c2)c2ccccc12` stands 1990 nM; under `c1ccc(Sc2ccc3ccccc3n2)cc1` [2-Phenylsulfanyl-Quinoline], 3980 nM; under `FC(F)(F)c1cccc(Nc2ccnc3ccccc23)c1`, 3160 nM. In the case of `FC(F)(F)c1cccc(Nc2nccc3ccccc23)c1`, the EC50 is 1580 nM. With `c1ccc2nc(NC3CCCCC3)ccc2c1`, the EC50 turned out to be 6300 nM.

`FC(F)(F)c1cccc(Nc2ncc3ccccc3n2)c1`: the EC50 is 3160 nM.

In the case of `FC(F)(F)c1cccc(Nc2ncnc3ccccc23)c1`, the EC50 is 2510 nM. The same measure, in the same setting: for `FC(F)(F)c1cccc(Nc2cnc3ccccc3n2)c1` the value was 3980 nM; for `Clc1ccccc1Nc1ccc2ccccc2n1`, 6300 nM. Regarding `COc1ccccc1Nc1ccc2ccccc2n1`, the EC50 turned out to be 5010 nM. The same measure, in the same setting: for `O=C(NCC1CCCCC1)c1cnc(Nc2cccc(C(F)(F)F)c2)c2ccccc12` the value was 1580 nM; for `O=C(c1cnc(Nc2cccc(C(F)(F)F)c2)c2ccccc12)N1CCOCC1`, 15.8 nM. As for `Clc1ccc(Nc2ccc3ccccc3n2)cc1` [N-(4-chlorophenyl)quinolin-2-amine], the EC50 is 1990 nM. Regarding `COc1cccc(Nc2ccc3ccccc3n2)c1`, the EC50 came out at 2510 nM.
